Compound activity: PubChem, Johns Hopkins Ion Channel Center
MrgX1 antag: blocks BAM8-22 activation of human MrgX1 receptor. Q96LB2. MRGX1-HEK293 calcium flux, Fluo-4, BAM8-22 antagonism; hits give low values. B-score at 10 µM. 310,000 compounds, 1.3% hits. AID 588676;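 active = calcium-response B-score plate-corrected more than 3 library SD below zero, starting fluorescence within 5 deviations, no agonist response on first addition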;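 note: peak minus trough fluorescence over baseline after final BAM8-22 challenge near maximal dose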
Target sequence (Q96LB2 whole entry, looked up): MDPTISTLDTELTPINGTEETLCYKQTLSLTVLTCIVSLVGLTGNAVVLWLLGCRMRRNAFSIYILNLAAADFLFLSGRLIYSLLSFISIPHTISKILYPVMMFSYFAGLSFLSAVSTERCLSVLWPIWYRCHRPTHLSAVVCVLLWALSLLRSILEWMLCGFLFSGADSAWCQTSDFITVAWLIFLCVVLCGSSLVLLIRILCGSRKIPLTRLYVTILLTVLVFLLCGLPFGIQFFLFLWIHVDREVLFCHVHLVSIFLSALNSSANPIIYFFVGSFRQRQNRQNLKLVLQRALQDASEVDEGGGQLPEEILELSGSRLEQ
RGS4 block: inhibitors of human RGS4; P49798; HEK293 M3R/RGS4 inducible, Fluo-4 calcium flux; hits give high values; triggered by carbachol at its EC20; B-score at 10 µM; 310,000 compounds, 0.45% hits; AID 463165;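 active = B-score, a plate-corrected calcium signal, over three deviations above library mean, with baseline fluorescence within five deviations of library mean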;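 note: RGS4 expression induced by doxycycline in cells with stable M3 receptor; B-score is computed from the integrated fluorescence ratio over baseline after carbachol; higher B-score means a larger calcium signal and so more RGS4 inhibition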
Target sequence (P49798 whole entry, looked up): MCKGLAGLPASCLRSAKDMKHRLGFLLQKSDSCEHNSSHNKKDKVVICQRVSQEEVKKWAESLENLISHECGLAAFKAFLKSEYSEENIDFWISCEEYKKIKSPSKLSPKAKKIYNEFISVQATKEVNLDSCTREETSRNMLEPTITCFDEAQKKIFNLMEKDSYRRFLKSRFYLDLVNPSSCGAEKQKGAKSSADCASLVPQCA
RGS4 pot: potentiators or activators of RGS4 | 310,000 compounds, 0.92% hits | B-score at 10 µM | HEK293 M3R/inducible RGS4, carbachol calcium flux Fluo4; hits give low values;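 active = B-score of the integrated calcium signal more than 4 SD below the library mean, with starting fluorescence not abnormally high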;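 note: negative B-score means reduced calcium response which marks RGS4 activation or potentiation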
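System: HEK293 FlpIn-TREx cells, stable M3R, doxycycline-inducible RGS4. Timing: overnight RGS4 induction, 30 min dye load 37 °C, 20 min compound RT. Also added: carbachol, ECmax concentration. Measured by: Fluo4 fluorescence kinetic imaging of calcium. Evaluation: integrated calcium ratio converted to B score.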
MrgX1 PAM: allosterically activates human MrgX1 receptor signaling | MrgX1-HEK293, Fluo-4 calcium flux, FDSS; hits give high values | Q96LB2 | 310,000 compounds, 0.63% hits | AID 588675 | B-score at 10 µM;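 active = plate-corrected calcium response at least 3 library SD above typical, normal starting fluorescence, not activating the receptor alone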;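 note: compound read alongside a low EC10 to EC30 dose of BAM8-22 agonist; peak minus trough fluorescence over baseline measured at the second addition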
MrgX1 agonist: activates human MrgX1 receptor signaling | Q96LB2 | MrgX1-HEK293 cells, Fluo-4 calcium fluorescence, agonist mode; hits give high values | B-score at 10 µM | 310,000 compounds, 0.44% hits;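 active = calcium response B-score plate-corrected fluorescence ratio at least 3 library SD, with starting fluorescence B-score inside 5 SD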
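Test system: Stable human MrgX1 HEK293 cell line | Schedule: Overnight plating before 1 h dye loading | Read-out basis: Baseline-normalised fluorescence change ratio, B-scored | Detection: Kinetic calcium dye fluorescence, Fluo-4 NW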
MrgX1 PAM conf: confirmation of human MrgX1 receptor positive allosteric modulators; shares compounds with MrgX1 PAM; MrgX1-HEK293, Fluo-4 calcium fluorescence, FDSS; activation (ratio percentage), % at 10 µM; 1,200 compounds, 13% hits; AID 602413;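 active = ratio at least 3 SD above the weak peptide control, stable starting fluorescence, no direct agonism earlier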;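 note: compound followed by low BAM8-22 agonist challenge near EC20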
MrgX1 antag conf: confirmation of human MrgX1 receptor antagonists. shares compounds with MrgX1 antag. MrgX1-HEK293, BAM8-22 calcium flux, Fluo-4; hits give low values. remaining BAM8-22 calcium response % of control (hits give low values), % at 10 µM. 2,300 compounds, 19% hits. AID 602420;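 active = remaining agonist calcium response no higher than 100% minus 3 SD of agonist-only control wells, with starting fluorescence near control levels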;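 note: agonist BAM8-22 given at a near maximal EC90 to ECmax level; peak minus minimum fluorescence divided by baseline after agonist addition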
HEK293 Ca flux: MrgX1 antagonist counter-screen hit in parental HEK293 cells; shares compounds with MrgX1 antag; Fluo-4 calcium fluorescence, FDSS; fluorescence ratio F(max-min)/F0 at 10 µM; 4,000 compounds, 2% hits;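 active = duplicate-averaged calcium fluorescence ratio at least three times the standard deviation of buffer wells, a nonspecific response in parental cells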
HEK293 Ca counter: MrgX1 allosteric activator counter-screen hit in parental HEK293 cells | shares compounds with MrgX1 antag | parental HEK293 calcium flux, Fluo-4 fluorescence ratio; hits give high values | fluorescence ratio F(max-min)/F0 at 10 µM | 4,000 compounds, 0.4% hits;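 active = calcium fluorescence ratio, averaged over duplicates, at least 3 SD of the buffer-well ratio, meaning a nonspecific response in receptor-free cells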;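 note: untransfected parental HEK293 lacking MrgX1 used as counterscreen for MrgX1 allosteric activators; fluorescence change taken during the second addition on a kinetic imager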
HEK293 Ca cntr2: MrgX1 activator counter-screen hit in parental HEK293 cells. shares compounds with MrgX1 antag. Fluo-4 calcium fluorescence (FDSS); hits give high values. fluorescence ratio F(max-min)/F0 at 10 µM. 4,000 compounds, 8.7% hits;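 active = calcium fluorescence ratio at least three times the spread of buffer wells, meaning a non-specific response in parental cells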
Large screens that a line does not name were inactive (follow-up assays come after a bar, where shown). Sampled rows, rich in hits. Any-hit rate of the full collection: about 3.5%.

O=c1[nH]c(/C=C\c2ccccc2F)nc(O)c1[N+](=O)[O-]	none
COc1cc(NC(=O)C(Cc2ccccc2)n2cccc2)cc(OC)c1 (configuration not stated)	MrgX1 PAM 7.1 | MrgX1 PAM conf inactive | HEK293 Ca flux inactive | HEK293 Ca counter inactive | HEK293 Ca cntr2 inactive
Cc1nnc(NC(=O)c2ccc(S(=O)(=O)N3CCOCC3)cc2)s1	MrgX1 PAM 9.8 | MrgX1 PAM conf inactive | HEK293 Ca flux inactive | HEK293 Ca counter inactive | HEK293 Ca cntr2 inactive
Cc1c(OC(C)C(=O)NCCCN2CCOCC2)ccc2c3c(c(=O)oc12)CCCC3 (configuration not stated)	MrgX1 PAM 6.9 | MrgX1 PAM conf inactive | HEK293 Ca flux inactive | HEK293 Ca counter inactive | HEK293 Ca cntr2 inactive
CCCCC(=O)NC(=S)Nc1c(C)cc(Br)cc1C	MrgX1 PAM 9.3 | MrgX1 PAM conf inactive | HEK293 Ca flux inactive | HEK293 Ca counter inactive | HEK293 Ca cntr2 inactive
Cc1cc(C)c(NC(=S)N(CCCN2CCOCC2)Cc2cccnc2)c(C)c1	none
C=CCNC(=O)c1c(CSc2ccc(Cl)cc2)noc1C(=O)NCc1ccccc1	none
CC(C)(C)c1ccc(-c2noc(-c3ccc4c(c3)CCO4)n2)cc1	MrgX1 antag -5, MrgX1 PAM 7.4 | MrgX1 PAM conf inactive | MrgX1 antag conf inactive | HEK293 Ca flux inactive | HEK293 Ca counter inactive | HEK293 Ca cntr2 inactive
O=C(COc1ccc(Cl)cc1)NNC(=S)NCc1ccccc1	none
O=C(Nc1ccc(F)c(Cl)c1)N1CCCC1	MrgX1 PAM 13 | MrgX1 PAM conf inactive | HEK293 Ca flux inactive | HEK293 Ca counter inactive | HEK293 Ca cntr2 inactive
O=C(NC1CCCCC1)c1ccccc1C(F)(F)F	MrgX1 PAM 8.6 | MrgX1 PAM conf inactive | HEK293 Ca flux inactive | HEK293 Ca counter inactive | HEK293 Ca cntr2 inactive
CC1=CC(C)(C)N(C(=O)CCl)c2cc(C)ccc21	none
CC1Cc2ccccc2N1C(=O)C1CCCN(S(=O)(=O)c2cccc3cccnc23)C1 (configuration not stated)	MrgX1 PAM 8.9 (no result: RGS4 block, RGS4 pot) | MrgX1 PAM conf 8.6% | HEK293 Ca flux inactive | HEK293 Ca counter inactive | HEK293 Ca cntr2 inactive
COc1ccccc1N1CCN(C2=Nc3cccc4cccc2c34)CC1	RGS4 pot -7, MrgX1 PAM 8.9 | MrgX1 PAM conf inactive | HEK293 Ca flux inactive | HEK293 Ca counter inactive | HEK293 Ca cntr2 inactive
CCN(CC)CCNC(=O)c1cc([N+](=O)[O-])c(N(C)C)cc1OC	none
O=C(COc1ccccc1)N=C1SC2CS(=O)(=O)CC2N1Cc1ccccc1 (configuration not stated)	none
COc1ccccc1C(=O)NC(=O)CSc1nc(C)cs1	none
CC(C)NC(=S)NN=C1c2ccccc2-c2ccccc21	none
CCOc1cc(/C=C2/C(=N)N3C(=NC2=O)SN=C3S(=O)(=O)C(C)C)ccc1OC(=O)c1ccco1	MrgX1 PAM 37 | MrgX1 PAM conf 41% | HEK293 Ca flux inactive | HEK293 Ca counter inactive | HEK293 Ca cntr2 48
N#Cc1c(-c2ccccc2)cc(-c2ccccc2)nc1SCC(=O)NCC(=O)O	MrgX1 PAM 19 | MrgX1 PAM conf inactive | HEK293 Ca flux inactive | HEK293 Ca counter inactive | HEK293 Ca cntr2 inactive
Cc1ccc(S(=O)(=O)c2c(C)nn(C(C)(C)C)c2OC(=O)C(C)C)cc1	MrgX1 PAM 12 | MrgX1 PAM conf inactive | HEK293 Ca flux inactive | HEK293 Ca counter inactive | HEK293 Ca cntr2 inactive
O=C(CSc1nnc(-c2ccc(OC(F)F)cc2)o1)NCc1cccs1	MrgX1 PAM 7.5 | MrgX1 PAM conf inactive | HEK293 Ca flux inactive | HEK293 Ca counter inactive | HEK293 Ca cntr2 inactive
CC(=O)c1ccc(N2CCN(C(=O)c3c(-c4ccccc4Cl)noc3C)CC2)cc1	none
O=C(CSc1nc(-c2ccccc2)cs1)NCCN1C(=O)CSC1=O	MrgX1 PAM 10 | MrgX1 PAM conf inactive | HEK293 Ca flux inactive | HEK293 Ca counter inactive | HEK293 Ca cntr2 inactive
COc1ccccc1-c1cc(-c2ccccc2)nc(SC(C(N)=O)c2ccccc2)c1C#N (configuration not stated)	none
CCOC(=O)N1CCC(NS(=O)(=O)c2ccc(C)cc2)CC1	MrgX1 PAM 8.2 | MrgX1 PAM conf inactive | HEK293 Ca flux inactive | HEK293 Ca counter inactive | HEK293 Ca cntr2 inactive
COc1ccc(-c2csc3nc(-c4cccnc4)nc(Cl)c23)cc1OC	MrgX1 PAM 6.7 | MrgX1 PAM conf 3.9% | HEK293 Ca flux inactive | HEK293 Ca counter inactive | HEK293 Ca cntr2 inactive
CC(SCc1ccccc1)C(=O)Nc1ccccc1Br (configuration not stated)	MrgX1 PAM 6.5 | MrgX1 PAM conf inactive | HEK293 Ca flux inactive | HEK293 Ca counter inactive | HEK293 Ca cntr2 inactive
CCOC(=O)c1c(CN(CC)CC)n(C)c2cc(Br)c(O)cc12	MrgX1 PAM 6.9 | MrgX1 PAM conf inactive | HEK293 Ca flux inactive | HEK293 Ca counter inactive | HEK293 Ca cntr2 inactive
O=C(CN1C(=O)COc2ccccc21)NCCCN1CCCCC1	none
CC12CCC(=O)N1C(C(=O)Nc1nc3ccc(Cl)cc3s1)CS2 (configuration not stated)	MrgX1 PAM 16 | MrgX1 PAM conf inactive | HEK293 Ca flux inactive | HEK293 Ca counter inactive | HEK293 Ca cntr2 inactive
CS(=O)(=O)N1CCC(C(=O)NCc2ccc3c(c2)OCO3)CC1	none
O=C(CNC(=O)c1cccs1)Nc1ccc2c(c1)OCCO2	none
O=C(Nc1cccc(Cl)c1)c1ccc2ncsc2c1	MrgX1 PAM 7.7 | MrgX1 PAM conf inactive | HEK293 Ca flux inactive | HEK293 Ca counter inactive | HEK293 Ca cntr2 inactive
c1ccc2nc(-c3ccc(-n4ccnc4)cc3)ccc2c1	MrgX1 PAM 8.9 | MrgX1 PAM conf inactive | HEK293 Ca flux inactive | HEK293 Ca counter inactive | HEK293 Ca cntr2 inactive
CCOC(=O)c1c(C)nc(-c2ccccc2)nc1N	MrgX1 PAM 7.4 | MrgX1 PAM conf inactive | HEK293 Ca flux inactive | HEK293 Ca counter inactive | HEK293 Ca cntr2 inactive
